An excerpt weighted towards active compounds, which were near 3.1% of everything screened.
E-selectin induc: induces E-selectin expression in human endothelial cells; 260,000 compounds, 0.37% hits; HUVEC E-selectin immunofluorescence imaging; normalized: neutral wells 0, TNF-alpha wells 100; activation, % at 7.58 µM; AID 686992;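 active = mean E-selectin-positive cell signal at least 10% of the positive control, reached in at least 60% of replicates, without over 20% cell loss; inconclusive = no rule given, readout overlaps actives, possibly toxicity-flagged; inactive = the rest, including those meeting only one limit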
Target sequence (P16581 whole entry, looked up): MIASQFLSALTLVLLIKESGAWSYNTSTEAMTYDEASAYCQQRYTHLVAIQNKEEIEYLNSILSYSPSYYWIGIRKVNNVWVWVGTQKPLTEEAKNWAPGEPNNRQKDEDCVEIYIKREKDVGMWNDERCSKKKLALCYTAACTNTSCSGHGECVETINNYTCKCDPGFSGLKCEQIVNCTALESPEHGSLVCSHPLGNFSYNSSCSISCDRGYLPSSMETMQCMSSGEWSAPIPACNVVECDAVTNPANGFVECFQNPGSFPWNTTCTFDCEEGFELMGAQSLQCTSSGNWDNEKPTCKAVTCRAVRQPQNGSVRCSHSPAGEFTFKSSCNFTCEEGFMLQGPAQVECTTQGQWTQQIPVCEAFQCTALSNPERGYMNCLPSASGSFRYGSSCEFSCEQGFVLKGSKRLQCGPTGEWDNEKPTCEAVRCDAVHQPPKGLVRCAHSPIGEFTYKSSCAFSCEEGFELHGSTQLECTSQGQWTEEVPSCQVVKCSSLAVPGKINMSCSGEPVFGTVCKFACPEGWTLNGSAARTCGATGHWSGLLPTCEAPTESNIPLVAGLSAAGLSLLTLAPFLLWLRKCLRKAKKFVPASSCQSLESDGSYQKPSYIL
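Read-out basis: % PE-positive cells; Test system: HUVEC primary endothelial cells; Technique: immunofluorescence imaging; Dosing: single-point compound dose.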
DENV2 CPE rescue: DENV2-induced cell death inhibition | 350,000 compounds, 1.7% hits | DENV2-infected cells, cytopathic effect rescue, plate reader | CPE inhibition, % at 9.99 µM; in the data active = CPE inhibition above about 20%, passing the limit was not always enough; inconclusive = no clear call, values can overlap the other calls; tested in BHK-21 cells;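 note: 0% = median of neutral control wells and 100% = median of positive control wells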
Cneo AK release: causes C. neoformans cell lysis; 360,000 compounds, 0.2% hits; adenylate kinase release luminescence, 4 h; normalised: neutral wells 0, clomiphene wells 100; lysis activity, % at 15 µM; AID 651654;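 active = mean lysis activity across replicates of at least 80%, whatever share of replicates individually reach that level; inactive = mean lysis activity below 80%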
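Test system: log-phase Cryptococcus neoformans yeast cells; Quantity: yeast cell density of 5 × 10^6 cells/mL; Buffer or medium: YPD; Doses: single compound concentration per well; Timing: 4 h at 37 °C static, read 1 h later; Measured by: AK luminescence; Read-out basis: lysis from increased AK signal; Control set: Clomiphene as positive control.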
Ecoli rRNA inh: inhibits bacterial ribosomal RNA function over humanized ribosomes; E. coli WT GFP vs humanized-ribosome RFP mutants, fluorescence, 24 h; hits give low values; DMSO median 0, no signal -100; GFP signal change (wild-type ribosome), % (no concentration beside the values); 350,000 compounds, 1.6% hits;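 active = significant combined selectivity score with lowered wild-type GFP, culture density cut under 30%, mutant RFP and density less affected; inactive = any of these conditions unmet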
miR-122 sensor: blocks miR-122 activity in Huh7 sensor cells; Huh7 miR-122 Renilla luciferase sensor, 48 h; neutral wells = 0, positive control = 100; activation (reporter increase), % at 12.5 µM; 340,000 compounds, 0.3% hits; AID 602342;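 active = mean replicate activation score at least 90 and every replicate individually at or above 90; inconclusive = only one of the two criteria met; inactive = neither criterion met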;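 note: higher luciferase means less miR-122 activity so hits act as miR-122 inhibitors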
Numbers without * were called inactive; ? = inconclusive; . = no result given; [ ] = dose if it differs, or a comment.

SMILES | E-selectin induc | DENV2 CPE rescue | Cneo AK release | Ecoli rRNA inh | miR-122 sensor
COc1ccc2c3c([nH]c2c1)[C@@H](CO)N(C(=O)c1ccc(F)cc1)CC31CCN(C(=O)CC2CC2)CC1 | 0 | 6 | . | 1 | .
CS/C(=N\S(=O)(=O)c1cccs1)Nc1ccc(Cl)cc1 | -3 | 6 | . | -30* | .
O=C1/C(=C/c2ccccc2F)SC(=S)N1CCC(=O)N1CCCCC1CCO (centres undefined) | 0 | -2 | 8 | -23* | .
CCOC(=O)[C@@H]1[C@H]2COc3ccc(Br)cc3[C@H]2N2C(=O)N(c3ccc(C)cc3)C(=O)[C@]12C | 0 | 4 | 2 | 9 | 1
C[C@@H]1CCCCO[C@H](CN(C)C(=O)Nc2ccc(F)cc2)[C@@H](C)CN([C@@H](C)CO)C(=O)c2cc(NS(=O)(=O)c3ccccc3)ccc2O1 | 0 | -11 | -1 | -2 | 34[16.7 µM]
COc1ccc(NC(=O)N2C[C@@H](O)COC[C@@H]3O[C@@H](CC(=O)N4CCN(C)CC4)CC[C@H]32)cc1 | 0 | 15 | 3 | 5 | 7[16.7 µM]
O=C(C[C@H]1C=C[C@H](NC(=O)NC2CCCCC2)[C@H](CO)O1)NCc1ccc(F)cc1 | 0 | 28* | -3 | -6 | -9[16.7 µM]
O=C(Nc1ccc(F)cc1)N[C@H]1CC[C@@H](CC(=O)N2CCCCC2)O[C@H]1CO | 0 | 6 | 1 | 0 | .
C[C@@H]1CN([C@@H](C)CO)C(=O)c2cccc(NC(=O)c3cnccn3)c2O[C@@H]1CN(C)Cc1ccc(C(F)(F)F)cc1 | . | 22* | -13 | -4 | 5[16.7 µM]
COc1cc(-c2nc3ccccc3s2)ccc1O | . | . | 2 | . | 0
COC(=O)[C@@H]1[C@@H](CO)[C@@H]2Cn3c(cccc3=O)[C@@H]2N1C(=O)C1CC1 | -1 | ? | 2 | 4 | 4[16.7 µM]
CCS(=O)(=O)Nc1ccc2c(c1)C(=O)N(C)C[C@H](OC)[C@H](C)CN(CC1CCCC1)[C@@H](C)CO2 | 0 | . | -4 | 1 | 0[16.7 µM]
CC(C)=NNc1nc(-c2ccc([N+](=O)[O-])cc2)cs1 | 0 | . | . | -34* | .
COc1ccc(CN(C)C[C@@H]2OCCCC[C@@H](C)Oc3ccc(NC(=O)c4ccccc4)cc3C(=O)N([C@H](C)CO)C[C@@H]2C)cc1 | 0 | -13 | 86* | 1 | ?
COC(=O)[C@@]1(Cc2ccc(F)cc2)[C@H]2c3cc(C(=O)N(C)C)n(CCF)c3C[C@H]2CN1C(=O)c1ccccc1 | 0 | 3 | . | -3 | .
CCOc1cc(/C=N/n2cnnc2)ccc1O | . | 0 | -1 | 10 | -7
O=C(Nc1ccc2c(c1)[C@@H]1C[C@@H](CC(=O)N3CCOCC3)O[C@@H](CO)[C@@H]1O2)C1CCC1 | 0 | -5 | 3 | 0 | 3[16.7 µM]
Cc1ccc(NC(=O)CCl)cc1S(=O)(=O)N1CCCCCC1 | . | . | . | -16* | .
CS(=O)(=O)N[C@@H]1C[C@@H]2O[C@@H](CO)CC[C@@H]2O[C@@H]1CCc1ccc(-c2ccccc2F)cc1 | . | 21* | . | . | .
Cc1noc(C)c1S(=O)(=O)Nc1ccc2c(c1)C(=O)N([C@@H](C)CO)C[C@H](C)[C@@H](CN(C)Cc1ccc3c(c1)OCO3)OCCCC[C@@H](C)O2 | 0 | -9 | 101* | 5 | -4[16.7 µM]
O=C(c1cc(COc2c(F)cccc2F)on1)N1C[C@H]2CC[C@H]1C2 | 0 | -5 | -2 | -20* | -4
O=C(Nc1ccccc1)c1ccccc1NC(=O)c1ccccc1[N+](=O)[O-] | 0 | 1 | 1 | -20 | 4
CCCN1C[C@H](C)[C@H](OC)CN(C)C(=O)c2ccc(NS(=O)(=O)c3ccccc3)cc2OC[C@@H]1C | 0 | -5 | -1 | 0 | 1[16.7 µM]
CC(=O)N(C)C[C@H]1Oc2cc(C#Cc3ccc(F)cc3)ccc2S(=O)(=O)N([C@H](C)CO)C[C@@H]1C | 0 | . | 110* | -7 | 30[16.7 µM]
COc1ccc(NC(=O)N2[C@@H]3CNC[C@H]2C3c2ccc(/C=C/c3ccccc3)cc2)cc1 (some centres undefined) | 0 | 25* | . | -57 | .
SMILES | E-selectin induc | DENV2 CPE rescue | Cneo AK release | Ecoli rRNA inh | miR-122 sensor
O=S(=O)(c1cccc(F)c1)N1CC[C@@H]2[C@@H](CO)Nc3ccc(C#Cc4cccc(F)c4)cc3[C@@H]21 | 0 | 23* | -10 | -1 | -11[16.7 µM]
C[C@@H]1CN([C@H](C)CO)C(=O)c2cccc(NS(=O)(=O)c3ccc(Cl)cc3)c2O[C@H]1CN(C)C(=O)Nc1ccc2c(c1)OCO2 | 9 | -15 | -7 | -4 | -7[16.7 µM]
O=C(N/N=C/c1ccc(N2CCOCC2)cc1)c1ccncc1 | . | 72* | 4 | 5 | 4
CN(Cc1ccccc1)c1ccc(C(CC(N)=O)NC(=O)Cc2ccc(Br)cc2)cc1[N+](=O)[O-] (centres undefined) | 0 | 136* | -2 | 7 | -1
CCC(C)n1c(=S)[nH]c2c(sc3ccc([N+](=O)[O-])cc32)c1=O (centres undefined) | 1 | 4 | -6 | -32* | 6
CC(C)(C)CNC(=O)c1ccc2c(c1)S(=O)(=O)c1cc(Cl)ccc1C2=O | 0 | 6 | 3 | 9 | -2
CC(=O)N1CCCCN2[C@H](CO)[C@@H](c3ccc(C#Cc4ccccc4F)cc3)[C@@H]2C1 | 0 | 12 | 2 | -57 | -3[16.7 µM]
COC(=O)c1ccc(C(=O)Nc2ccc3nc(-c4cccnc4)[nH]c3c2)cc1 | . | . | -4 | . | -8
COCC(=O)N1C[C@H](C)[C@@H](OC)CN(C)C(=O)c2cc(NC(=O)Nc3cccc(F)c3)ccc2OC[C@@H]1C | 0 | 8 | . | -2 | .
COCC#Cc1cnc2c(c1)C(=O)N([C@H](C)CO)C[C@H](C)[C@H](CN(C)C(=O)C1CC1)O2 | 0 | -9 | 101* | 7 | 7[16.7 µM]
O=C(O)c1c(-c2ccccc2)oc2ccc(O)cc12 | 0 | -1 | 0 | 7 | -4
O=C(c1ccccn1)N1CC2(C1)[C@H](c1ccccc1)[C@H](CO)N2C(=O)CC1CC1 | 0 | -9 | . | 1 | .
Cc1ccc(S(=O)(=O)N[C@H]2CC[C@H](CCNC(=O)C3CCCC3)O[C@H]2CO)cc1 | 0 | 27* | -1 | 1 | 18[16.7 µM]
CC(C)c1ccc(OCC(=O)NNC(=O)c2cnccn2)cc1 | . | -2 | . | -28* | .

Assay outcomes deposited in PubChem BioAssay by Broad Institute.
